Test results taken from publication PMC11439338 (BMC Chemistry, 2024).
Entries after “also recorded” stand apart in the source; their conditions may differ.

How the values were obtained:
[1] = tested on: mushroom tyrosinase (EC 1.14.18.1); assay: In vitro mushroom tyrosinase inhibition assay; assay type: biochemical; settings: SAR discussion
mushroom tyrosinase = mushroom tyrosinase (Agaricus bisporus, UniProt C7FF04); assay: Kinetic study of tyrosinase inhibition; assay type: biochemical
Method in brief: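 Mushroom tyrosinase diphenolase activity; test compound in DMSO, pre-incubated 20 min at 28 °C with enzyme (added as 600 U mL−1 solution) in 50 mM phosphate buffer pH 6.8. Inhibitor 5–50 µM; L-Dopa 0.1–1.5 mM. Dopachrome at 490 nm read each minute for 10 min; initial velocity from linear segment. Lineweaver–Burk plots gave Km and Vmax; Ki from slope versus inhibitor concentration.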

Chain of mushroom tyrosinase (C7FF04 1-392): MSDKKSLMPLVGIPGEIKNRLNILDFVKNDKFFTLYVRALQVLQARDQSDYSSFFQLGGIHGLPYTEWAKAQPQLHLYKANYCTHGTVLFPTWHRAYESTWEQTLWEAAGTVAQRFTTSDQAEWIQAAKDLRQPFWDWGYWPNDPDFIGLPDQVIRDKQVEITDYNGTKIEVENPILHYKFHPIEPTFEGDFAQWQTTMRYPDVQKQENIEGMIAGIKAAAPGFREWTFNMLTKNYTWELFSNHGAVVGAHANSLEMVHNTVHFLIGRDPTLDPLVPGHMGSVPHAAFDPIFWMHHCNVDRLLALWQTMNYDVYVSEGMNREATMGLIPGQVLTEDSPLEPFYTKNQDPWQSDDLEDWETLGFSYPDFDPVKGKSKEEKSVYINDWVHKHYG

| Structure (SMILES) | activity against tyrosinase (in words) [1] | Ki (mushroom tyrosinase) [µM] | type of inhibition (mushroom tyrosinase; Lineweaver-Burk plot, L-Dopa substrate) |
| --- | --- | --- | --- |
| CC1(C)CC(=O)C2=C(C1)OC(N)=C(C#N)C2c1ccc(OCc2ccc(F)cc2)cc1 (stereo not drawn) [6c, 2-Amino-4-(4-((4-fluorobenzyl)oxy)phenyl)-7,7-dimethyl-5-oxo-5,6,7,8-tetrahydro-4H-chromene-3-carbonitrile] | no activity | – | – |
| CC1(C)CC(=O)C2=C(C1)OC(N)=C(C#N)C2c1ccc(OCc2ccc(C#N)cc2)cc1 (stereo not drawn) [6f, 2-Amino-4-(4-((4-cyanobenzyl)oxy)phenyl)-7,7-dimethyl-5-oxo-5,6,7,8-tetrahydro-4H-chromene-3-carbonitrile] | – | 16.1 | competitive inhibition; also recorded: competitive inhibitor |
